These results are taken from ChEMBL document CHEMBL3352014, “Effect of acyclic monoterpene alcohols and their derivatives on TRP channels” (Bioorg Med Chem Lett, 2014).

Assay type in all cases: cell-based
The target in experiment [1] is T1, Transient receptor potential cation channel subfamily V member 1 (Homo sapiens, UniProt Q8NER1). As to the kind of experiment: Agonist activity at human TRPV1 expressed in HEK293 cells assessed as increase in intracellular Ca2+ concentration by Fluo-4-AM dye based spectrofluorimetry. The essentials: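 HEK293 stably expressing human TRPV1 or rat TRPM8, grown in EMEM with non-essential amino acids, 10% FBS, 2 mM glutamine, 37 °C, 5% CO2. Fluo-4-AM loaded 1 h at room temperature; cells in Tyrode's buffer pH 7.4, about 100,000 per stirred cuvette. Fluorescence (ex 488/em 516 nm) read at 25 °C before and after various compound concentrations. EC50 from sigmoidal variable-slope fit; at least 3 determinations.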

Experiment [2] deals with Transient receptor potential cation channel subfamily M member 8 (Rattus norvegicus, UniProt Q8R455). As to the kind of experiment: Antagonist activity against rat TRPM8 expressed in HEK293 cells assessed as inhibition of icilin-induced increase in intracellular Ca2+ concentration by Fluo-4-AM dye based spectrofluorimetry.
Experiment [3] has as its target Transient receptor potential cation channel subfamily M member 8 (Rattus norvegicus) (UniProt Q8R455). As to the kind of experiment: Agonist activity at rat TRPM8 expressed in HEK293 cells assessed as increase in intracellular Ca2+ concentration by Fluo-4-AM dye based spectrofluorimetry relative to ionomycin. A digest of the protocol: (§1)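 Same stably transfected HEK293 Fluo-4 calcium assay: human TRPV1, rat TRPM8. Tyrode's buffer pH 7.4, 25 °C, ex 488/em 516 nm. Efficacy is the compound-evoked [Ca2+]i rise normalized to the maximal Ca2+ influx from 4 µM ionomycin. Means of at least 3 determinations.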

Experiment [4] deals with T2, Transient receptor potential cation channel subfamily A member 1 (Rattus norvegicus, UniProt Q6RI86). As to the kind of experiment: Antagonist activity against rat TRPA1 expressed in HEK293 cells assessed as inhibition of AITC-induced increase in intracellular Ca2+ concentration by Fluo-4-AM dye based spectrofluorimetry.
The target in experiment [5] is T2, Transient receptor potential cation channel subfamily A member 1. As to the kind of experiment: Agonist activity at rat TRPA1 expressed in HEK293 cells assessed as increase in intracellular Ca2+ concentration by Fluo-4-AM dye based spectrofluorimetry.
The target of experiment [6] is T1, Transient receptor potential cation channel subfamily V member 1. As to the kind of experiment: Antagonist activity against human TRPV1 expressed in HEK293 cells assessed as inhibition of capsaicin-induced increase in intracellular Ca2+ concentration by Fluo-4-AM dye based spectrofluorimetry.
The target is the same in experiment [7]. As to the kind of experiment: Agonist activity at human TRPV1 expressed in HEK293 cells assessed as increase in intracellular Ca2+ concentration by Fluo-4-AM dye based spectrofluorimetry relative to ionomycin. The essentials: as §1

T2 sequence (Q6RI86 whole entry): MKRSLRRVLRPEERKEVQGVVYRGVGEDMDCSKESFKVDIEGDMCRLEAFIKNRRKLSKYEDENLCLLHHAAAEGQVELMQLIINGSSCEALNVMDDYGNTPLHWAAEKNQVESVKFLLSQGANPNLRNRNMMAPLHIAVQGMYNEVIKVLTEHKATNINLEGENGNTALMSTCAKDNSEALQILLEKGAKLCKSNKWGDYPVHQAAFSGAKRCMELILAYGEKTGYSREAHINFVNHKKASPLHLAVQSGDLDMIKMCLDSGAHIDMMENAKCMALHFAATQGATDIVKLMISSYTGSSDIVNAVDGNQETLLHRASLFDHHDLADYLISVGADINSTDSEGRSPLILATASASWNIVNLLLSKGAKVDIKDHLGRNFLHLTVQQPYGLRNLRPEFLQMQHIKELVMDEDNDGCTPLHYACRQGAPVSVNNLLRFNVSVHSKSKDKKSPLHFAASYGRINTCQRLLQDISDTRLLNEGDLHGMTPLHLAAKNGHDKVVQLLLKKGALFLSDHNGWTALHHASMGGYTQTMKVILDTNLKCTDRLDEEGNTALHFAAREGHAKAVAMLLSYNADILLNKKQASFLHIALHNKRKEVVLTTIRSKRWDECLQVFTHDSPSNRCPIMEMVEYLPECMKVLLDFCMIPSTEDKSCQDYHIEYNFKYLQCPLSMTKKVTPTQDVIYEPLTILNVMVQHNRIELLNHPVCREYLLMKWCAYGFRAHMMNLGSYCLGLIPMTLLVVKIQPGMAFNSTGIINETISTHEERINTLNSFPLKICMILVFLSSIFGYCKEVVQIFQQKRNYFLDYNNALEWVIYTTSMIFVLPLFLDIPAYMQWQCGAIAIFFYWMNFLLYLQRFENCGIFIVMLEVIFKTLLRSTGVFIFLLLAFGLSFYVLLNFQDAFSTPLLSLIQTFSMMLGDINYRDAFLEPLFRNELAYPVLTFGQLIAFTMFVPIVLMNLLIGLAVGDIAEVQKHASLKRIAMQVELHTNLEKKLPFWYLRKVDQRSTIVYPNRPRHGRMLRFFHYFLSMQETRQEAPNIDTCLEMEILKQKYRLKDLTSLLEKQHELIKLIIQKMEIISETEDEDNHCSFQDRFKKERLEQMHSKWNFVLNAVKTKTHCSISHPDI
Chain of Transient receptor potential cation channel subfamily M member 8 (Rattus norvegicus) (Q8R455 whole entry, looked up): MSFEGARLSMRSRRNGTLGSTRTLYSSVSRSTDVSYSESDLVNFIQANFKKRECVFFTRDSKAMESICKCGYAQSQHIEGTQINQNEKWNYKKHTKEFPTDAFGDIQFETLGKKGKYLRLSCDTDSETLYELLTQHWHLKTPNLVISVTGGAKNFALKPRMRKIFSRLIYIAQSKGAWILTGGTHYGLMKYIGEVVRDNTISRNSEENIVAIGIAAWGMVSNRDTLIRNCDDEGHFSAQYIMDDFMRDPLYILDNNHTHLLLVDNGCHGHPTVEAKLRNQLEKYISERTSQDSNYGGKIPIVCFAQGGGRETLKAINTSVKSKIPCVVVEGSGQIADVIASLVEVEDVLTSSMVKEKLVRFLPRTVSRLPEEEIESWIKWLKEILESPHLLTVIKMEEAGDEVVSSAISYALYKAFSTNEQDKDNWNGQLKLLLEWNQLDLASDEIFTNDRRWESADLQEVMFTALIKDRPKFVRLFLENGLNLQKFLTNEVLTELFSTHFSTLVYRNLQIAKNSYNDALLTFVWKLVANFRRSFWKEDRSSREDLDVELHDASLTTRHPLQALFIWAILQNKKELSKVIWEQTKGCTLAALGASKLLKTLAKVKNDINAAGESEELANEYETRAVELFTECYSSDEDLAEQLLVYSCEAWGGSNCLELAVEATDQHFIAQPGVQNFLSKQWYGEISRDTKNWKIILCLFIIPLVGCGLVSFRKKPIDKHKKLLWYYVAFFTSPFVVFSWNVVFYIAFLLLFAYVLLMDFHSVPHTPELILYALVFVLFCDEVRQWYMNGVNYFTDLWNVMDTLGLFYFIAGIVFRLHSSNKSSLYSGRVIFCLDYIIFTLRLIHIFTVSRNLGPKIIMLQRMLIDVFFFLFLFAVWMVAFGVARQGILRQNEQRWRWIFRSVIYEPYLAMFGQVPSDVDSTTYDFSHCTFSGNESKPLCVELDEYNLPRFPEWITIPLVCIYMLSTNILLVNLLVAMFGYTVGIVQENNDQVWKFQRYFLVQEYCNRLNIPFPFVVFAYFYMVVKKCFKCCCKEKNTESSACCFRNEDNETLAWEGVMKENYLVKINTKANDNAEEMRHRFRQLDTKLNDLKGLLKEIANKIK
Chain of Transient receptor potential cation channel subfamily M member 8 (Q8R455 whole entry): as the sequence (Q8R455 whole entry, looked up) above
T1 sequence (Q8NER1 whole entry): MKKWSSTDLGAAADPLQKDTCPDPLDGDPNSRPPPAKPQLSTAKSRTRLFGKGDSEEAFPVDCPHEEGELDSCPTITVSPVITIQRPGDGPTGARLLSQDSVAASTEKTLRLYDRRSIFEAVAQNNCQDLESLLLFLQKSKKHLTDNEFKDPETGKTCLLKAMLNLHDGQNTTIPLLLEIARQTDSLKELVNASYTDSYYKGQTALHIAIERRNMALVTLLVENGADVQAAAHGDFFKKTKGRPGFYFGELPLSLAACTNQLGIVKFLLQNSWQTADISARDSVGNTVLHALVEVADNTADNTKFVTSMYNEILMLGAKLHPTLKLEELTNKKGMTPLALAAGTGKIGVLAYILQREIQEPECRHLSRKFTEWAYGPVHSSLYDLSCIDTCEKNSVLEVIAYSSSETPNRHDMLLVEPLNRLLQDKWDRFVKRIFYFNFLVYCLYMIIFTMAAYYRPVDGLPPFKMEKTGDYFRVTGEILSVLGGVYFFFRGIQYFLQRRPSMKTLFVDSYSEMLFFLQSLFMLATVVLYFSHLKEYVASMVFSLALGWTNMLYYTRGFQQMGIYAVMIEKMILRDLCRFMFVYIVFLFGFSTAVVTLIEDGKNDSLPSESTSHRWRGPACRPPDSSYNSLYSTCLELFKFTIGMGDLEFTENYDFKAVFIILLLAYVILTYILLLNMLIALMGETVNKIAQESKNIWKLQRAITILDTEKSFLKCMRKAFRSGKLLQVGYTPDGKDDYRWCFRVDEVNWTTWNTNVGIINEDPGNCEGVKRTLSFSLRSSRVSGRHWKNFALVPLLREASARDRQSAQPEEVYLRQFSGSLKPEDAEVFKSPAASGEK

Consider `CC(C)=CCC/C(C)=C\CNC(=O)Cc1ccc(Cl)cc1`, for which the 50% effective concentration (EC50) was 430 nM in experiment [1] and 1000 nM in experiment [5]. Also, the half-inhibitory concentration (IC50) in experiment [2] is 2200 nM; in experiment [4], 940 nM; in experiment [6], 530 nM. Also, the values for the Efficacy in experiment [3] and in experiment [7] were under 10% and 57.9%, respectively.

On to `CC(C)=CCC/C(C)=C/CNC(=O)CCc1ccccc1`, for which the EC50 in experiment [1] came out at 16200 nM; in experiment [5] it was 7500 nM. Besides, the concentration for half-maximal inhibition (IC50) in experiment [2] was 5500 nM; in experiment [4], 7400 nM; in experiment [6], over 100000 nM. Moreover, the results for the Efficacy in experiment [3] and in experiment [7] were under 10% and 10.5%, respectively.

For `CC(C)=CCC/C(C)=C\COC(=O)Cc1cccc(I)c1`, the concentration for half-maximal inhibition (IC50) in experiment [2] was over 100000 nM; in experiment [4], 940 nM; in experiment [6], over 100000 nM. Further, the Efficacy in experiment [3] and in experiment [7] was under 10% each time. Besides, in experiment [5], the EC50 amounted to 100 nM.

As to `CC(C)=CCC/C(C)=C/COC(=O)c1ccc(C#N)cc1`, the IC50 in experiment [2] is over 100000 nM; in experiment [4], 730 nM; in experiment [6] it was over 100000 nM. Besides, the Efficacy in experiment [3] and in experiment [7] was under 10% each time. Moreover, the EC50 in experiment [5] was 480 nM.

Consider `CC(C)=CCC/C(C)=C/COC(=O)c1cccc(C)c1`, for which the half-inhibitory concentration (IC50) in experiment [2] was over 100000 nM; in experiment [4], 1400 nM; in experiment [6], over 100000 nM. Moreover, the Efficacy in experiment [3] and in experiment [7] was under 10% throughout. In addition, the concentration giving a half-maximal response (EC50) in experiment [5] turned out to be 2400 nM.

Turning to `CC(=O)OC/C=C(/C)CCC=C(C)C` [NERYL ACETATE], the values for the IC50 in experiment [2], in experiment [4] and in experiment [6] were over 100000 nM, 20700 nM and over 100000 nM, respectively. Moreover, the Efficacy in experiment [3] and in experiment [7] was under 10% each time. Also, the 50% effective concentration (EC50) in experiment [5] worked out at 13300 nM.

Regarding `CC(C)=CCC/C(C)=C\COC(=O)c1ccc(C)cc1`, the IC50 was 1200 nM in experiment [2], 110 nM in experiment [4] and over 100000 nM in experiment [6]. Moreover, the Efficacy in experiment [3] and in experiment [7] was under 10% each time. The EC50 in experiment [5] was found to be 93 nM.

Turning to `CC(C)=CCC/C(C)=C\CO` [NEROL], the half-inhibitory concentration (IC50) in experiment [2], in experiment [4] and in experiment [6] was over 100000 nM throughout. Besides, the Efficacy in experiment [3] and in experiment [7] was under 10% each time. In addition, the EC50 in experiment [5] worked out at 11700 nM.

For `CC(C)=CCC/C(C)=C\CNC(=O)Nc1cccc(Cl)c1`, the concentration giving a half-maximal response (EC50) in experiment [1] amounted to 1700 nM; in experiment [5], 430 nM. Further, the IC50 in experiment [2] came to 710 nM; in experiment [4], 410 nM; in experiment [6], 380 nM. For the same compound, the Efficacy is under 10% in experiment [3] and 20.1% in experiment [7].

Turning to `CC(C)=CCC/C(C)=C\COC(=O)CCc1ccccc1`, the half-maximal inhibitory concentration (IC50) was 290 nM in experiment [2], 110 nM in experiment [4] and over 100000 nM in experiment [6]. Further, the Efficacy in experiment [3] and in experiment [7] was under 10% each time. Also, the EC50 in experiment [5] stood at 110 nM.

As to `CC(C)=CCC/C(C)=C/COC(=O)Cc1ccc(C)cc1`, the results for the concentration for half-maximal inhibition (IC50) in experiment [2] and in experiment [6] were 5800 nM and over 100000 nM, respectively. Moreover, the Efficacy in experiment [3] and in experiment [7] was under 10% throughout.

For `CC(C)=CCCC(C)CCOC(=O)CCc1ccccc1` (stereo unspecified), the half-maximal inhibitory concentration (IC50) in experiment [2] is over 100000 nM; in experiment [4] it was 340 nM; in experiment [6], over 100000 nM. Moreover, the Efficacy in experiment [3] and in experiment [7] was under 10% each time. The EC50 in experiment [5] came out at 160 nM.

`CC(C)=CCC/C(C)=C\CNC(=O)CCc1ccccc1`: the values for the IC50 in experiment [2], in experiment [4] and in experiment [6] were 2200 nM, 13900 nM and over 100000 nM, respectively. Moreover, the Efficacy in experiment [3] and in experiment [7] was under 10% each time. Moreover, the EC50 in experiment [5] was 6600 nM.

For `CC(C)=CCC/C(C)=C\COC(=O)Cc1ccc2ccccc2c1`, the figures for the IC50 in experiment [2], in experiment [4] and in experiment [6] were over 100000 nM, 180 nM and over 100000 nM, respectively. The Efficacy in experiment [3] and in experiment [7] was under 10% each time. Also, in experiment [5], the concentration giving a half-maximal response (EC50) was determined as 81 nM.

For the compound `COc1ccc(CC(=O)OC/C=C(/C)CCC=C(C)C)cc1`, the figures for the half-maximal inhibitory concentration (IC50) in experiment [2], in experiment [4] and in experiment [6] were 9700 nM, 260 nM and over 100000 nM, respectively. In addition, the Efficacy in experiment [3] and in experiment [7] was under 10% each time. Further, the EC50 in experiment [5] worked out at 140 nM.

Regarding `CC(C)=CCC/C(C)=C\COC(=O)c1ccc(C#N)cc1`, the 50% inhibitory concentration (IC50) was over 100000 nM in experiment [2], 340 nM in experiment [4] and over 100000 nM in experiment [6]. Also, the Efficacy in experiment [3] and in experiment [7] was under 10% each time. Further, the concentration for a half-maximal effect (EC50) in experiment [5] came out at 260 nM.

For the compound `CC(C)=CCCC(C)CCO` (racemic) [CITRONELLOL], the 50% inhibitory concentration (IC50) in experiment [2], in experiment [4] and in experiment [6] was over 100000 nM each time. For the same compound, the Efficacy in experiment [3] and in experiment [7] was under 10% each time. Moreover, in experiment [5], the half-maximal effective concentration (EC50) is over 100000 nM.

`CC(C)=CCC/C(C)=C\COC(=O)Cc1ccc(Cl)cc1`: the IC50 was 750 nM in experiment [2], 13 nM in experiment [4] and over 100000 nM in experiment [6]. Besides, the Efficacy in experiment [3] and in experiment [7] was under 10% throughout. For the same compound, in experiment [5], the EC50 is 16 nM.

In the case of `CC(C)=CCC/C(C)=C\COC(=O)Cc1ccc(C)cc1`, the concentration for half-maximal inhibition (IC50) in experiment [2] was 280 nM; in experiment [6], over 100000 nM. In addition, the Efficacy in experiment [3] and in experiment [7] was under 10% each time.

With `CC(C)=CCC/C(C)=C/COC(=O)c1cc(C(F)(F)F)cc(C(F)(F)F)c1`, the half-maximal inhibitory concentration (IC50) in experiment [2], in experiment [4] and in experiment [6] was over 100000 nM in each case. Moreover, the Efficacy in experiment [3] and in experiment [7] was under 10% throughout. Also, in experiment [5], the concentration for a half-maximal effect (EC50) stood at 11900 nM.

With `CC(C)=CCCC(C)CCOC(=O)Cc1ccc(C)cc1` (stereo unspecified), the IC50 in experiment [2] was 2400 nM; in experiment [6], over 100000 nM. For the same compound, the Efficacy in experiment [3] and in experiment [7] was under 10% throughout.

As for `CC(C)=CCCC(C)CCOC(=O)Cc1ccc(Cl)cc1` (stereo unspecified), the figures for the half-inhibitory concentration (IC50) in experiment [2] and in experiment [6] were 830 nM and over 100000 nM, respectively. Further, the Efficacy in experiment [3] and in experiment [7] was under 10% in each case.

For `CC(C)=CCC/C(C)=C\COC(=O)c1cccc(C)c1`, the IC50 in experiment [2] is 30800 nM; in experiment [4], 140 nM; in experiment [6], over 100000 nM. For the same compound, the Efficacy in experiment [3] and in experiment [7] was under 10% throughout. For the same compound, the EC50 in experiment [5] came out at 140 nM.

Regarding `CC(=O)OC/C=C(\C)CCC=C(C)C` [GERANYL ACETATE], the IC50 was over 100000 nM in experiment [2], 21200 nM in experiment [4] and over 100000 nM in experiment [6]. Moreover, the Efficacy in experiment [3] and in experiment [7] was under 10% in each case. Further, the EC50 in experiment [5] was 25800 nM.

Turning to `CC(C)=CCC/C(C)=C/COC(=O)Cc1ccc(Cl)cc1`, the IC50 in experiment [2] is over 100000 nM; in experiment [4], 130 nM; in experiment [6] it was over 100000 nM. Moreover, the Efficacy in experiment [3] and in experiment [7] was under 10% throughout. Besides, in experiment [5], the half-maximal effective concentration (EC50) was 120 nM.

In the case of `CC(C)=CCCC(C)CCOC(=O)c1ccc(C)cc1` (stereo unspecified), the values for the concentration for half-maximal inhibition (IC50) in experiment [2], in experiment [4] and in experiment [6] were over 100000 nM, 870 nM and over 100000 nM, respectively. The Efficacy in experiment [3] and in experiment [7] was under 10% each time. Further, the EC50 in experiment [5] is 280 nM.

By EC50 is commonly meant the concentration that produces a half-maximal response. The term IC50 denotes the concentration that gives 50% inhibition.
